Results collected from several papers.
Each line is one published result; the experiments were not run side by side.
Organism: Mycobacterium tuberculosis variant bovis BCG
Read-out: microbial growth

COc1ccc(C=CC(=O)c2ccccc2Cl)cc1OC  MIC (BCG; 7 days): 12.5 µg/mL
Fc1ccc(COc2ccccc2CNCc2ccccc2)cc1  MIC (ATCC35734 BCG): > 62.5 µM
CO[C@H]1/C=C/O[C@@]2(C)Oc3c(C)c(O)c4c(O)c(c(/C=N/N5CCN(C)CC5)c(O)c4c3C2=O)NC(=O)/C(C)=C\C=C\[C@H](C)[C@H](O)[C@@H](C)[C@@H](O)[C@@H](C)[C@H](OC(C)=O)[C@@H]1C  MIC (BCG; 6 days): < 0.78 µM
COc1ccc(C=CC(=O)c2ccccc2Br)cc1OC  MIC (BCG; 7 days): 25 µg/mL
CNC(=O)c1cc(Oc2ccc(NC(=O)Nc3ccc(Cl)c(C(F)(F)F)c3)cc2)ccn1  MIC (BCG): 12.5 µM
COc1ccc(C=CC(=O)c2ccc(Cl)cc2Cl)cc1OC  MIC (BCG; 7 days): 200 µg/mL
c1ccc(COc2ccccc2CNCc2cccnc2)cc1  MIC (ATCC35734 BCG): > 62.5 µM
O=C(Nc1ccc2c(c1)OC(F)(F)O2)Nc1ccc(Cl)c(C(F)(F)F)c1  MIC (BCG): 3 µM
Fc1ccc(COc2ccccc2CNCc2cccnc2)cc1  MIC (ATCC35734 BCG): > 62.5 µM
CO[C@H]1/C=C/O[C@@]2(C)Oc3c(C)c(O)c4c(O)c(c(/C=N/N5CCN(C)CC5)c(O)c4c3C2=O)NC(=O)/C(C)=C\C=C\[C@H](C)[C@H](O)[C@@H](C)[C@@H](O)[C@@H](C)[C@H](OC(C)=O)[C@@H]1C  MIC (BCG): < 0.2 µg/mL
